# OX1R antag-1: antagonists of human orexin 1 receptor (OX1R) | OX1R-expressing cells, FRET antagonist read-out | inhibition, % at 6.6 µM | 330,000 tested, 1.8% active | AID 485270; in the data active = inhibition mostly above about 38%, no sharp cut-off; inactive = mostly below about 40%;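 also: 0% = agonist challenge alone and 100% = reference antagonist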
# OX1R antag-2: antagonists of human orexin 1 receptor; CHO/OX1R cells, Fluo-8 calcium fluorescence, orexin A; inhibition, % at 5 µM; 330,000 tested, 0.43% active;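 active = inhibition above its plate's threshold, mean inhibition of all tested compounds on the plate plus 3 SD, cut at about 37% in these data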;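 also: 0% = orexin A challenge wells and 100% = SB-334867-A antagonist wells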
# CHO parental Ca: counter-screen: ATP calcium response change in parental CHO cells; 330,000 tested, 0.63% active; parental CHO-K1, ATP-induced calcium, Fluo-8 fluorescence; inhibition, % at 5.6 µM;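 active = inhibition above that plate's mean sample inhibition plus 3 SD, cut at about 26% in these data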;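 also: 0% = ATP-challenged DMSO wells and 100% = DMSO wells without ATP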
#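 Material: Parental CHO cells | Reagent: ATP | Compound dosing: Single nominal dose of 5.6 µM per compound | Detection: Intracellular calcium via Fluo-8 no-wash fluorescent dye | Read-out: % inhibition of ATP-induced calcium mobilization | Benchmarks: Low control ATP plus DMSO, high control DMSO only | Replicates: Singlicate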
# GalR3 antag: human GalR3 antagonism | O60755 | HEK293 GalR3-CNG cAMP membrane potential fluorescence; galR3 body fused to GalR1 C-terminus | inhibition, % at 3 µM | 360,000 tested, 0.44% active | AID 651719;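 active = inhibition above the screen-wide average plus 3 SD, cut at about 13% in these data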;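 also: forskolin and galanin both at EC90 stimulate the cells; cAMP rise reported by CNG channel membrane potential dye signal; 0% = forskolin plus galanin with DMSO and 100% = forskolin alone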
# Target sequence (O60755 1-299 limits assumed): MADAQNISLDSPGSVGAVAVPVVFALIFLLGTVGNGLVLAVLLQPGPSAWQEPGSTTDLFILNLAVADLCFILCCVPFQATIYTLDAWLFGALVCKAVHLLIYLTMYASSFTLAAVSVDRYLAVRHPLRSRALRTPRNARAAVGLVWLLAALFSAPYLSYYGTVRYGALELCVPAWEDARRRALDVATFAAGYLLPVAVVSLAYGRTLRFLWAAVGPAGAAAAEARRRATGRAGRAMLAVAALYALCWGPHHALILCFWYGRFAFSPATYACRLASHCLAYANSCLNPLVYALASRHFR
# GPR7 antag: blocks human GPR7 receptor signaling | P48145 | GPR7-expressing cells, fluorescence antagonist assay | inhibition, % at 4.4 µM | 290,000 tested, 1.1% active | AID 1861; in the data active = inhibition above about 16%, passing the limit was not always enough;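 also: cells stimulated with the agonist NPW; 0% = agonist with vehicle and 100% = vehicle without agonist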
# Target sequence (P48145 whole entry, looked up): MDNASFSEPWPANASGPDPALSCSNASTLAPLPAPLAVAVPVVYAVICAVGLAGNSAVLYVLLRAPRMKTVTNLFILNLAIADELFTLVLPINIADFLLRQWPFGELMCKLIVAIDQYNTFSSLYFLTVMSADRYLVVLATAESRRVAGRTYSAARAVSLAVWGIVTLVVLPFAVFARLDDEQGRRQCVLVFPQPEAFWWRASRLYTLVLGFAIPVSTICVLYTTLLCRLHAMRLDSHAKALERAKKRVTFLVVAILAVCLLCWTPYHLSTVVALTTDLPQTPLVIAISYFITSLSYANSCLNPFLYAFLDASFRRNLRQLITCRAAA
# GPR7 antag cf: human GPR7 antagonism, confirmation assay. inhibition, % at 4.4 µM. GPR7-expressing cells, calcium fluorescence antagonist mode. 2,400 tested, 52% active. shares compounds with GPR7 antag. AID 1952; in the data active = inhibition above about 24%;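 also: stimulated with the GPR7 agonist NPW; 0% = agonist plus vehicle and 100% = vehicle alone without agonist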
# MCHR1 antagonist: MCHR1 (human) antagonism in GPR7 counter-screen. shares compounds with GPR7 antag. MCHR1-expressing cells, fluorescence antagonist assay. inhibition, % at 4.4 µM. 2,400 tested, 62% active. AID 2148; in the data active = inhibition above about 22%;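 also: 0% = vehicle with agonist and 100% = vehicle without agonist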
# Starred values were filed as active, the others as inactive; . = no result shown. The list is not random: actives were taken first. Their share in the collection is about 3.1%.
SMILES,OX1R antag-1,OX1R antag-2,CHO parental Ca,GalR3 antag,GPR7 antag,GPR7 antag cf,MCHR1 antagonist
CCOc1ccc(N(CC(=O)Nc2ccc(OC)cc2)C2=NC3CS(=O)(=O)CC3S2)cc1 (stereo not given),12,-8,-9,.,-7,.,.
CCOC(=O)c1cccc(NC(=O)c2cnccn2)c1,7,-7,-6,-2,-6,.,.
CC(C)c1ccc(NC(=O)C(c2ccc3c(c2)OCO3)N2CCCCC2)cc1 (stereo not given),2,-38,-5,1,24*,14,40*
O=S(=O)(Nc1ccncc1Cl)c1cccc(Cl)c1Cl,17,0,2,-3,-16,.,.
CC[n+]1c(/C=C/N(C)c2ccccc2)n(-c2ccccc2)c2ccc(-c3nc4ccccc4s3)cc21,42*,79*,69*,.,84*,95*,89*
COCC(C)NC(=O)c1cc2cccc([N+](=O)[O-])c2[nH]1 (stereo not given),35,-33,-16,-2,-4,.,.
CC(=O)c1ccc(NC(=O)CNC2CCCCC2)cc1,-3,-24,-9,-5,36*,-2,-6
COc1ccc(C(=O)N(C(C)C)C(C)C)c(OC)c1,8,-4,-3,-5,25*,14,8
CCc1ccc(/C=C2/Sc3ccccc3N(CC(=O)NCCCN3CCOCC3)C2=O)cc1,11,5,13,1,25*,17,11
CC(=O)Nc1cc(NC(C)=O)cc(C(=O)OCC(=O)c2ccc3c(c2)NC(=O)CO3)c1,5,-14,-1,-6,.,.,.
COc1ccc(C(=O)NCc2ccc3c(c2)cc(C)n3C)cc1,2,-24,-9,.,23*,5,4
COc1cccc(-c2nc(CS(=O)(=O)CC(=O)Nc3c(C)cccc3C)c(C)o2)c1,4,-10,-24,.,-2,.,.
CC(C)C(NC(=O)c1ccc(C(C)(C)C)cc1)C(=O)NCC(c1ccccc1)N(C)C (stereo not given),8,-19,-17,-6,22*,5,8
O=C(CN1C(=O)/C(=C/c2ccccc2F)Sc2ccccc21)NCC1CCCO1 (stereo not given),66*,22,-20,2,-9,.,.
O=C(Nc1cccc(Cl)c1Cl)c1snnc1-c1ccccc1,33,-23,-31,-2,-4,.,.
C=CCOc1c(CNC2CCCC2)cc(Cl)cc1OC,15,-18,-15,5,26*,15,9
COc1cccc(CNCCc2c[nH]c3ccccc23)c1OCc1ccc(F)cc1,16,-2,-9,-6,25*,46*,65*
N/C(=N\OC(=O)COc1ccccc1)c1ccc(Cl)cc1,6,-12,12,-2,24*,-5,8
COc1ccccc1-c1noc(CCC(=O)Nc2cccnc2)n1,.,.,.,-7,.,.,.
CCc1nc2ccc(C(=O)NCCN3CCOCC3)cn2c1N(CCC(C)C)CCN(C)C,.,.,.,-4,.,.,.
CC(C)(C)C(CN1CCCC1)OC(=O)c1ccccc1 (stereo not given),0,-12,-10,-9,-10,.,.
O=C(COC(=O)c1ccccc1F)NNC(=O)c1ccccc1,12,4,9,0,.,.,.
O=C(NCc1ccccc1)C(Cc1ccccc1)NS(=O)(=O)c1cccc2nsnc12 (stereo not given),24,-10,-17,-2,7,.,.
O=C(c1ccc(NS(=O)(=O)c2cccc([N+](=O)[O-])c2)cc1)N1CCCCCC1,24,-22,-10,-1,.,.,.
CSc1nc(NCc2ccco2)c2ccccc2n1,24,-18,-16,2,-8,.,.
SMILES,OX1R antag-1,OX1R antag-2,CHO parental Ca,GalR3 antag,GPR7 antag,GPR7 antag cf,MCHR1 antagonist
Nn1c(SCc2nc3ccccc3[nH]2)nnc1C1CCCCC1,8,-27,-16,-3,22*,13,-3
Nc1ccn([C@@H]2O[C@H](C(=O)N[C@H](Cc3ccccc3)C(=O)NCC(F)(F)F)[C@@H](O)[C@H]2O)c(=O)n1,.,.,.,-6,.,.,.
CC(NC(=O)Nc1ccc2c(c1)OCO2)C1CCCO1 (stereo not given),11,1,0,-5,99*,-5,18
Cc1ccccc1CN(c1ccc(C(=O)N2CCc3ccccc3C2)cc1)S(C)(=O)=O,20,-21,-9,1,28*,52*,58*
COc1ccc(S(=O)(=O)Nc2ccccc2C(=O)N2CCOCC2)cc1Cl,7,-11,-20,1,-15,.,.
COc1ccc(-c2noc(Cc3ccc(Cl)cc3)n2)cc1OC,4,-26,-21,2,25*,-9,7
CC(C)C[C@H](NC(=O)c1cccs1)C(=O)N1CCC[C@H]1C(=O)NCc1ccccc1,.,.,.,-6,.,.,.
Cc1nc2cc(C(=O)O)ccc2n1-c1ccc(F)cc1F,24,-12,-6,-4,-13,.,.
CCCCC(OC(=O)CN1C(=O)COc2ccccc21)C(=O)NC1CCCCC1 (stereo not given),22,-32,-10,-7,31*,38*,24*
Clc1ccc(-c2nc3ccc(Br)cn3c2Cc2cccc(Cl)c2)cc1,.,.,.,-4,.,.,.
Cc1ccc(C(=O)N2c3ccccc3Sc3ccccc32)cc1,.,.,.,-4,.,.,.
CC(=O)n1cc(/C=N/NC(=O)c2ccc(Cl)cc2)c2ccccc21,-6,-26,-6,-4,7,.,.
COc1ccc(OC)c2sc(N(CCCN(C)C)C(=O)CCS(=O)(=O)c3ccccc3)nc12,19,-7,1,-9,.,.,.
COC(=O)c1ccc(Cn2c(C)c(C(=O)Nc3cccc(Oc4ccccc4)c3)sc2=O)o1,.,.,.,-1,.,.,.
Nc1cc(Oc2ccc(Cl)cc2Cl)nc(N)n1,11,-6,-11,-10,-11,.,.
O=C(c1ccco1)N1CCC(c2nc(-c3ccccc3Cl)no2)CC1,5,-10,0,-7,28*,0,1
COc1ccc(CCN2C(=O)CCC2(C)c2nnnn2-c2ccc3c(c2)OCCO3)cc1OC (stereo not given),.,.,.,-2,.,.,.
N#Cc1cccc(NC(=O)COc2ccc(-n3ccnc3)cc2)c1,25,8,23*,-2,24*,4,44*
CCCCC(c1nnnn1C1CCCC1)N1CCN(C2CCCCC2)CC1 (stereo not given),5,-30,-17,-3,42*,47*,21
O=S(=O)(NC1c2cccc3cccc(c23)C1N1CCNCC1)c1ccc(Cl)cc1 (stereo not given),12,-25,-21,-8,49*,48*,47*
CC(=O)c1cccc(NC(=O)CSc2nnc(C(C)N(C)C)n2-c2ccc(F)cc2)c1 (stereo not given),28,-25,-16,-5,35*,10,-4
O=C(CSc1nccn1Cc1ccco1)Nc1ccccc1C(F)(F)F,20,-16,-16,-4,-15,.,.
CCOC(=O)C(CCC(C)=O)C(=O)c1ccccc1 (stereo not given),11,-10,-14,-7,-2,.,.
Cc1ccc(-c2ocnc2C(=O)N2CCN(C(=O)c3cccs3)CC2)cc1,22,-10,-16,-9,28*,21,7

# Source: PubChem (The Scripps Research Institute Molecular Screening Center)
